Data taken from paper PMC3632105 (Nucleic Acids Research, 2013).
Several values for one entry are separate records, joined by “and”; a condition that tells them apart may be missing. Equal entries are not always repeated.

What was measured:
DnaG-C [1] = test: Isothermal titration calorimetry of DnaG-C with SSB-Carb peptide; assay type: binding, Escherichia coli; conditions: for binding (association) constant KA by ITC: model of n identical independent sites
DnaG-C [2] = test: NMR titration; assay type: binding, Escherichia coli; conditions: 300 µM 15N-DnaG-C titrated with SSB-Carb, 295 K, 600 MHz
Method in brief: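 15N-DnaG-C in 5 mM potassium phosphate pH 7.4, 5 mM NaCl, 2 mM DTT, 10% D2O. Peptide was added from a 30 mM DMSO stock to final 0, 0.1, 0.3, 0.6 and 1 mM. SOFAST-HMQC spectra used 16 scans. Shift = sqrt[Δδ(1H)² + (Δδ(15N)/10)²], comparing no peptide with 1 mM.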

SSB = conditions: low salt conditions; cited from earlier work
[3] = Sedimentation coefficient of the free proteins; assay type: physicochemical; conditions: low salt buffer: 5 mM potassium phosphate, pH 7.4, 5 mM NaCl, 8% (w/v) glycerol, 0.5 mM DTT; 20°C, 50 000 rpm
Method in brief: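 Sedimentation velocity in double-sector cells, recording 280 nm absorbance versus radial position. Samples were full-length DnaG, DnaG-N (residues 1–433), DnaG-C (434–581) and E. coli SSB. Concentrations came from 280 nm extinction coefficients. Data were evaluated as c(s) distributions in SEDFIT.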

[4] = 150 mM NaCl, 5 mM potassium phosphate, pH 7.4, 8% (w/v) glycerol, 25°C, SSB-Carb on DnaG-C

Molecule: WMDFDDDIPF [SSB-Carb]
- binding (association) constant KA by ITC (DnaG-C [1]; 5 mM NaCl, 5 mM potassium phosphate, pH 7.4, 8% (w/v) glycerol, 25°C, 1.04 mM SSB-Carb titrated into 46 µM DnaG-C): 240000 M⁻¹
- binding enthalpy ΔH by ITC (DnaG-C [1]; 5 mM NaCl, 5 mM potassium phosphate, pH 7.4, 8% (w/v) glycerol, 25°C, SSB-Carb on DnaG-C): -12.4 kcal/mol
- binding (association) constant KA by ITC (DnaG-C [1]; 150 mM NaCl, 5 mM potassium phosphate, pH 7.4, 8% (w/v) glycerol, 25°C, 1.08 mM SSB-Carb titrated into 46 µM DnaG-C): 74000 M⁻¹ and ~70000 M⁻¹
- binding enthalpy ΔH by ITC (DnaG-C [1]; [4]): -9.87 kcal/mol
- binding stoichiometry n by ITC (DnaG-C [1]; [4]): 0.89
- change of affinity on increase of salt concentration (DnaG-C [1]; from 5 to 150 mM NaCl, DnaG-C/SSB-Carb interaction, ITC): decreases the affinity only by a factor of about three
- chemical shift change of W522 side chain of DnaG-C (in words) (DnaG-C [2]): not only the chemical shifts of tryptophan 522 backbone change upon addition of SSB-Carb peptide but also those of the side chain
- chemical shift change of W522 side chain of DnaG-C (in words) (DnaG-C [2]; listed as peptide): strong changes in chemical shift on peptide binding

Molecule: χ: χ subunit of DNA polymerase III
- increase in SSB-binding affinity in presence of ssDNA (SSB): 20 fold

Molecule: EcoSSB: Escherichia coli single-stranded DNA-binding protein; concentrations given in tetramers
- sedimentation coefficient, free protein [3]: 3.9 S

Molecule: DnaG: full-length E. coli DnaG primase
- sedimentation coefficient, free protein [3]: 3.4 S

B1: DnaG-C: amino acid residues 434–581 of DnaG, C-terminal helicase-binding domain (protein, UniProt P0ABS5 434-581, looked up, fragment)
chain: AAESGVSRPVPQLKRTTMRILIGLLVQNPELATLVPPLENLDENKLPGLGLFRELVNTCLSQPGLTTGQLLEHYRGTNNAATLEKLSMWDDIADKNIAEQTFTDSLNHMFDSLLELRQEELIARERTHGLSNEERLELWTLNQELAKK
modifications: helicase-binding domain
- sedimentation coefficient, free protein [3]: 1.4 S

B2: DnaG-N: amino acid residues 1–433 of DnaG (protein, UniProt P0ABS5 1-433, looked up, fragment)
chain: MAGRIPRVFINDLLARTDIVDLIDARVKLKKQGKNFHACCPFHNEKTPSFTVNGEKQFYHCFGCGAHGNAIDFLMNYDKLEFVETVEELAAMHNLEVPFEAGSGPSQIERHQRQTLYQLMDGLNTFYQQSLQQPVATSARQYLEKRGLSHEVIARFAIGFAPPGWDNVLKRFGGNPENRQSLIDAGMLVTNDQGRSYDRFRERVMFPIRDKRGRVIGFGGRVLGNDTPKYLNSPETDIFHKGRQLYGLYEAQQDNAEPNRLLVVEGYMDVVALAQYGINYAVASLGTSTTADHIQLLFRATNNVICCYDGDRAGRDAAWRALETALPYMTDGRQLRFMFLPDGEDPDTLVRKEGKEAFEARMEQAMPLSAFLFNSLMPQVDLSTPDGRARLSTLALPLISQVPGETLRIYLRQELGNKLGILDDSQLERLMPK
- sedimentation coefficient, free protein [3]: 2.9 S
